FLuc inhib CS – Photinus pyralis luciferase inhibition counter-screen; ATPLite firefly luciferase biochemical luminescence, 10 min; inhibition, % at 10 µM; 200,000 compounds, 1.5% hits; AID 1006;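 active = inhibition above about 50% when tested at 10 µM, limit read from the data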
Target sequence (P08659 whole entry, looked up): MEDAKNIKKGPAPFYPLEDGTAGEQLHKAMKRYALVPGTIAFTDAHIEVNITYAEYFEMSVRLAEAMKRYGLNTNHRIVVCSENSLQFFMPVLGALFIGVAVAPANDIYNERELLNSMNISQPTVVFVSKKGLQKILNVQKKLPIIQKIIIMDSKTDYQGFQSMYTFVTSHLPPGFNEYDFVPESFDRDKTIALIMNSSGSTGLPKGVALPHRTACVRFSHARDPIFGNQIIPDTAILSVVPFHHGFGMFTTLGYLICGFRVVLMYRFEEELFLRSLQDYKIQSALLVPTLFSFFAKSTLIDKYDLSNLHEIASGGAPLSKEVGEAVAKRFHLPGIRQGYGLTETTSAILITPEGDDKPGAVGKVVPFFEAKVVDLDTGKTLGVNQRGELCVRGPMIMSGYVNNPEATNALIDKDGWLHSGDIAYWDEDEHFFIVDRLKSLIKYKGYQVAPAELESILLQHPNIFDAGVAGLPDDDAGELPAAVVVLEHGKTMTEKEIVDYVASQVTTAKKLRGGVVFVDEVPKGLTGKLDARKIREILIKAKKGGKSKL
PPC-1+TRAIL kill – compounds killing PPC-1 cancer cells with TRAIL present (potentiator screen, no TRAIL-free arm); AID 1443; cell killing (% activity), % at 4 µM or 5 µM; 220,000 compounds, 0.41% hits; PPC-1 cells + TRAIL, ATPLite viability luminescence;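 active = cell killing above 50% in the first pass at 4 µM, then a duplicate retest at 5 µM averaging 50% or more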
FLuc act counter – firefly luciferase counter-screen for stimulation assays. ATPlite luciferase biochemical, luminescence, 10 min; 0 = ATP-free wells, 1 = DMSO control. P08659. activation factor at 10 µM. 200,000 tested, under 10 active;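 active = luciferase activation factor, scaled between plate controls, of at least 2 with compound at 10 µM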
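System: Luciferase/luciferin detection reagent, cell-free biochemical luciferase assay | Medium: PBS buffer for ATP | Dosing: Test compounds dosed from 2 mM stocks in 100% DMSO | Timing: 10 min at ambient temperature | Signal: Luminescence measurement of luciferase light output | Evaluation: Luciferase activation, seen as luminescence increase over controls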
C8 TRAIL sens – sensitizes caspase-8 expressing cells to TRAIL; NB7+C8 cells + TRAIL, ATPlite viability luminescence; inhibition (viability loss, TRAIL sensitization), % at 10 µM; 360,000 compounds, 1% hits; AID 624354;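 active = compounds causing at least 50% loss of cell viability in the single-dose screen, relative to plate controls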
Platelet DG rel – platelet dense granule release activity. human platelet-rich plasma, SFLLRN dense granule ATP release, luminescence. inhibition, %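 (compounds screened at 7.5 µM in platelet-rich plasma)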. 300,000 compounds, 0.22% hits. AID 1663;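 active = mean replicate score, as percent of positive control, at or above 50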
Each line names hits and unclear results; the compound was inactive in the other large screens. Only some compounds are listed: those with a hit (about 1.6% of all), similar ones and a draw of the others.

O=C(Oc1c(CN2CCOCC2)cc(Cl)c2cccnc12)c1ccccc1F	C8 TRAIL sens 54.4
CC1(C(=O)NS(=O)(=O)c2cccc(OC(F)F)c2)CCN1C(=O)Cc1ccsc1 (stereo not drawn)	none (no result: FLuc inhib CS, PPC-1+TRAIL kill, FLuc act counter, Platelet DG rel)
Cc1cc(N2CCN(C(C(=O)NC3CCCC3)C(C)C)CC2)c2ccccc2n1 (stereo not drawn)	none (no result: FLuc inhib CS, PPC-1+TRAIL kill, FLuc act counter, Platelet DG rel)
O=C1/C(=N\S(=O)(=O)c2cccs2)C([n+]2ccccc2)=C([O-])c2ccccc21	none (no result: FLuc inhib CS, FLuc act counter)
CC(C)C(=O)N1CCCC1(C)C(=O)Nc1ccc2c(c1)OCO2 (stereo not drawn)	none (no result: FLuc inhib CS, PPC-1+TRAIL kill, FLuc act counter, Platelet DG rel)
Cc1nc2sccn2c(=O)c1S(=O)(=O)N1CCN(c2cccc(Cl)c2)CC1	Platelet DG rel 54 (no result: FLuc inhib CS, PPC-1+TRAIL kill, FLuc act counter)
Cc1ccc(NS(=O)(=O)c2cc(-c3n[nH]c(=O)c4ccccc34)ccc2C)cc1	none
Cc1ccc(C2=NS(=O)(=O)N(C)C(C(=O)NCc3cccs3)=C2)cc1	C8 TRAIL sens 56 (no result: FLuc inhib CS, PPC-1+TRAIL kill, FLuc act counter)
COc1ccc(C(=O)c2c[nH]c3ccccc23)cc1	FLuc inhib CS 64, C8 TRAIL sens 48
O=c1cc(-c2c(F)c(F)c(F)c(F)c2F)oc2ccccc12	C8 TRAIL sens 77
CCc1n[n+](CC(=O)c2ccccc2)c(N)s1	FLuc inhib CS 69.5, PPC-1+TRAIL kill 64.9, C8 TRAIL sens 58.9 (no result: Platelet DG rel)
C/C=C(\C)C(=O)OC1[C@H](OC(C)=O)C2(CO)C(CC1(C)C)C1=CCC3C4(C)CCC(O[C@@H]5O[C@H](C(=O)O)[C@@H](O[C@@H]6O[C@H](CO)[C@@H](O)[C@H](O)[C@H]6O)[C@H](O)[C@H]5O[C@H]5O[C@H](CO)[C@@H](O)[C@H](O)[C@H]5O)[C@](C)(CO)C4CCC3(C)[C@]1(C)C[C@H]2O (stereo partly drawn)	C8 TRAIL sens 89 (no result: FLuc inhib CS, PPC-1+TRAIL kill, FLuc act counter, Platelet DG rel)
Cc1ccc(-c2nc3cc(NC(=O)C(C)C)ccc3o2)cc1C	FLuc inhib CS 56
COc1ccc(C[C@H](N)C(=O)N[C@H]2[C@@H](O)[C@H](n3cnc4c(N(C)C)ncnc43)O[C@@H]2CO)cc1	C8 TRAIL sens 92 (no result: FLuc inhib CS, PPC-1+TRAIL kill, FLuc act counter, Platelet DG rel)
CCOC(=O)C1=CCN(S(=O)(=O)c2ccccc2Cl)C1c1cccc(F)c1 (stereo not drawn)	C8 TRAIL sens 71 (no result: FLuc inhib CS, PPC-1+TRAIL kill, FLuc act counter, Platelet DG rel)
C#CCOCCOCCOCCNc1nc(N2CCN(C(=O)CCCCCCCCCCNC(=O)[C@H](CCCCN)n3cc(C[C@@H](C)CC)nn3)CC2)nc(N2CCN(C(=O)CCCCCCCCCCNC(=O)[C@H](CCCN=C(N)N)n3cc(C[C@@H](C)CC)nn3)CC2)n1	C8 TRAIL sens 93.9 (no result: FLuc inhib CS, PPC-1+TRAIL kill, FLuc act counter, Platelet DG rel)
NC(=O)c1ccc(-c2noc(-c3cccc(Cl)c3)n2)cc1	none (no result: FLuc inhib CS, PPC-1+TRAIL kill, FLuc act counter, Platelet DG rel)
CC(=O)Nc1ccc2oc(-c3ccccc3)nc2c1	FLuc inhib CS 70
N=NC(=O)c1ccccc1Nc1c(O)[nH]c2ccccc12	C8 TRAIL sens 91.2 (no result: FLuc inhib CS, PPC-1+TRAIL kill, FLuc act counter, Platelet DG rel)
C#CCOCCOCCOCCNc1nc(N2CCN(C(=O)CCCCCCCCCCNC(=O)Cn3cc(CCCCCN)nn3)CC2)nc(N2CCN(C(=O)CCCCCCCCCCNC(=O)Cn3cc(C[C@@H](C)O)nn3)CC2)n1	none (no result: FLuc inhib CS, PPC-1+TRAIL kill, FLuc act counter, Platelet DG rel)
CC(C)(C)c1cc[n+](C2=C([O-])c3ccccc3C(=O)/C2=N\S(=O)(=O)c2cccs2)cc1	C8 TRAIL sens 54.4 (no result: FLuc inhib CS, FLuc act counter)
COc1ccc(NC(=O)C2(C)CCN2C(=O)CC2CCCC2)cc1OC (stereo not drawn)	none (no result: FLuc inhib CS, PPC-1+TRAIL kill, FLuc act counter, Platelet DG rel)
COc1ccc(-c2cc3c(=O)n(CC(=O)NCCCN4CCC(Cc5ccccc5)CC4)ncn3n2)cc1	C8 TRAIL sens 82.9 (no result: FLuc inhib CS, PPC-1+TRAIL kill, FLuc act counter)
CN=c1scc(-c2ccccc2Br)n1/N=C/c1ccc[nH]1	FLuc inhib CS 54 (no result: C8 TRAIL sens)
NC(=O)/C=C/C(=O)Nc1ccc(Cl)cc1	none
OC[C@@H]1CN(Cc2cccc(C(F)(F)F)c2)C[C@H](n2cnc3c(NCc4ccncc4)ncnc32)O1	none (no result: FLuc inhib CS, PPC-1+TRAIL kill, FLuc act counter, Platelet DG rel)
CCOC(=O)CNS(=O)(=O)c1cc(-c2n[nH]c(=O)c3ccccc23)ccc1C	Platelet DG rel 51
Cc1cccc(-c2nc3cc(NC(=O)C4CCCO4)ccc3o2)c1 (stereo not drawn)	FLuc inhib CS 83, PPC-1+TRAIL kill 56, C8 TRAIL sens 63, Platelet DG rel 59
CC(=O)Oc1ccc(-c2nc3ccccc3c(=O)o2)cc1	none (no result: FLuc inhib CS, PPC-1+TRAIL kill, FLuc act counter)
COc1ccc(OCc2n(CC(=O)OC3CC(C)CCC3C(C)C)c3ccccc3[n+]2C)cc1 (stereo not drawn)	none (no result: FLuc inhib CS, FLuc act counter)
Cc1ccsc1/C=N/Nc1nc2ccccc2s1	FLuc inhib CS 64
CCOC(=O)[C@]12CCCC=C1N(CCC1=CCCCC1)C(=O)[C@H](CC(=O)NCc1cccc3ccccc13)C2	none (no result: FLuc inhib CS, PPC-1+TRAIL kill, FLuc act counter, Platelet DG rel)
O=C(Oc1c(CN2CCOCC2)cc(Cl)c2cccnc12)c1ccccc1	none (no result: PPC-1+TRAIL kill)
O=c1cccc(-c2ccc3ccccc3c2)o1	none (no result: FLuc inhib CS, PPC-1+TRAIL kill, FLuc act counter, Platelet DG rel)
CCCCC[C@H](C)N1C[C@H](COCc2ccccc2)Oc2cc(N3CCC[C@H]3COC)ccc2S1(=O)=O	none (no result: FLuc inhib CS, PPC-1+TRAIL kill, FLuc act counter, Platelet DG rel)
Oc1c(C=Nc2ccccc2)sc2ccccc12	FLuc inhib CS 94.6 (no result: PPC-1+TRAIL kill)
CNc1cnc(-c2ccsc2)cn1	none (no result: FLuc inhib CS, PPC-1+TRAIL kill, FLuc act counter, Platelet DG rel)
Cc1ccc(C)c(C(O)c2ncc(-c3ccccc3)[nH]2)c1 (stereo not drawn)	none (no result: FLuc inhib CS, PPC-1+TRAIL kill, FLuc act counter, Platelet DG rel)
Cc1cc(C)n2c(Nc3ccc4c(c3)OCCO4)c(CCc3ccccc3)nc2n1	none (no result: FLuc inhib CS, PPC-1+TRAIL kill, FLuc act counter, Platelet DG rel)
C#CCOCCOCCOCCNc1nc(N2CCN(C(=O)CCCCCCCCCCNC(=O)[C@H](CCCCN)n3cc(C[C@@H](C)CC)nn3)CC2)nc(N2CCN(C(=O)CCCCCCCCCCNC(=O)[C@@H]([C@H](C)O)n3cc(C)nn3)CC2)n1	C8 TRAIL sens 96.0 (no result: FLuc inhib CS, PPC-1+TRAIL kill, FLuc act counter, Platelet DG rel)
COc1ccc([C@H]2CC(=O)C[C@@H](CCn3cc(-c4nccn4C)nn3)O2)cc1	none (no result: FLuc inhib CS, PPC-1+TRAIL kill, FLuc act counter, Platelet DG rel)
Cc1ccc(-c2nc3c(Cl)cc(C(F)(F)F)cn3c2Cc2ccsc2)cc1	none (no result: FLuc inhib CS, PPC-1+TRAIL kill, FLuc act counter, Platelet DG rel)
CCC(=O)Nc1ccc(-c2nc3ccccc3c(=O)o2)cc1	FLuc inhib CS 74
O=C(Nc1ccc2oc(-c3ccccc3F)nc2c1)c1ccccc1F	none (no result: FLuc inhib CS, PPC-1+TRAIL kill, FLuc act counter)
C#CCOCCOCCOCCNc1nc(N2CCN(C(=O)CCCCCCCCCCNC(=O)Cn3cc(C[C@@H](C)O)nn3)CC2)nc(N2CCN(C(=O)CCCCCCCCCCNC(=O)[C@@H]([C@H](C)CC)n3cc(CCCCCN)nn3)CC2)n1	C8 TRAIL sens 93.2 (no result: FLuc inhib CS, PPC-1+TRAIL kill, FLuc act counter, Platelet DG rel)
